ChEMBL document CHEMBL4813947, “New dual ATP-competitive inhibitors of bacterial DNA gyrase and topoisomerase IV active against ESKAPE pathogens” (Eur J Med Chem, 2021)
Values after ≈ are worked out from the molar mass of the structure shown.

Key:
Escherichia coli [1] = experiment: Antibacterial activity against clinical isolate ciprofloxacin resistance Escherichia coli 31995 assessed as inhibition of bacterial growth by CLSI protocol based broth microdilution assay; assay type: functional
Method in brief: (§1)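 Minimum inhibitory concentration by standard serial broth microdilution following CLSI guidelines. Medium was MHBII broth (22 g/L powder: beef extract, casein acid hydrolysate, starch), with MHBII agar (14 g agar per L broth). Where noted, assayed without and with efflux pump substrate phenylalanine-arginine β-naphthylamide (PAβN).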

Escherichia coli [2] = experiment: Antibacterial activity against Escherichia coli ATCC 25922 assessed as inhibition of bacterial growth by CLSI protocol based broth microdilution assay; assay type: functional
[3] = Ratio of genotoxicity in CHO-K1 cells by invitro micronucleus test to MIC for vancomycin-resistant Staphylococcus aureus ATCC 700699; assay type: toxicity, cell-based; conditions: hamster
Escherichia coli [4] = experiment: Antibacterial activity against Escherichia coli MG1655 harboring GyrB R136C mutant assessed as inhibition of bacterial growth in presence of efflux pump inhibitor PAbetaN by CLSI protocol based broth microdilution assay; assay type: functional; method in brief: as §1
Staphylococcus aureus [5] = experiment: Ratio of MIC for methicillin-resistant Staphylococcus aureus ATCC 43300 harboring GyrB T173A mutant to MIC for methicillin-resistant wild type Staphylococcus aureus ATCC 43300; assay type: functional
Staphylococcus aureus [6] = experiment: Ratio of MIC for vancomycin-resistant Staphylococcus aureus ATCC 700699 harboring GyrB […] mutant to MIC for vancomycin-resistant wild type Staphylococcus aureus ATCC 700699; assay type: functional
[7] = Ratio of genotoxicity in CHO-K1 cells in presence of rat liver S9 fraction by invitro micronucleus test to MIC for vancomycin-resistant Staphylococcus aureus ATCC 700699; assay type: toxicity, cell-based; conditions: CHO-K1 cells with rat liver S9 fraction
[8] = tested on: human topoisomerase 2alpha; experiment: Selectivity ratio of IC50 for inhibition of human topoisomerase 2alpha to IC50 for inhibition of Escherichia coli topoisomerase IV; assay type: toxicity; conditions: read-out: Ratio IC50
Enterococcus faecalis = experiment: Antibacterial activity against Enterococcus faecalis ATCC 29212 assessed as inhibition of bacterial growth by CLSI protocol based broth microdilution assay; assay type: functional
[9] = tested on: human topoisomerase 2alpha; experiment: Selectivity ratio of IC50 for inhibition of human topoisomerase 2alpha to IC50 for inhibition of Escherichia coli DNA gyrase; assay type: toxicity; conditions: read-out: Ratio IC50
Pseudomonas aeruginosa = experiment: Antibacterial activity against Pseudomonas aeruginosa 19488 assessed as inhibition of bacterial growth by CLSI protocol based broth microdilution assay; assay type: functional
[10] = Genotoxicity in CHO-K1 cells upto 62 uM by in presence of rat liver S9 fraction invitro micronucleus test; assay type: subcellular, Cricetulus griseus; conditions: chinese hamster
Staphylococcus aureus [11] = experiment: Antibacterial activity against methicillin-resistant Staphylococcus aureus ATCC 43300 harboring GyrB R144I mutant assessed as inhibition of bacterial growth by CLSI protocol based broth microdilution assay; assay type: functional; method in brief: as §1

Cc1[nH]c(C(=O)Nc2nc3c(OCc4ccsc4)cc(C(=O)O)cc3s2)c(Cl)c1Cl
MIC (Escherichia coli [1]): 2 µg/mL (≈ 4.15 µM) | MIC (Escherichia coli [2]): 4 µg/mL (≈ 8.29 µM) | selectivity ratio [3]: 247 | MIC (Escherichia coli [4]): 2 µg/mL | Ratio (Staphylococcus aureus [5]): 2 | Ratio (Staphylococcus aureus [6]): 2 | selectivity ratio [7]: 957 | selectivity ratio [8]: 13 | MIC (Enterococcus faecalis): 0.0156 µg/mL (≈ 0.0323 µM) | selectivity ratio [9]: 450 | MIC (Pseudomonas aeruginosa): 16 µg/mL (≈ 33.2 µM) | Activity [10]: Non-Toxic | MIC (Staphylococcus aureus [11]): 0.25 µg/mL (≈ 0.518 µM)
